# Source: PubChem
# Compounds with a hit are over-represented: about 4.1% of the library has one in this group of screens.
# MrgX1 agonist – agonists of human MrgX1 receptor, primary screen, HEK293 cells, Fluo-4 calcium flux. Mas-related G-protein coupled receptor member X1 (Homo sapiens), Q96LB2. Fluo-4 calcium fluorescence, agonist mode; hits give high values. B-score at 10 µM. 310,000 compounds, 0.44% hits;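 active means calcium response B-score plate-corrected fluorescence ratio at least 3 library SD, with starting fluorescence B-score inside 5 SD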
# Target sequence (Q96LB2 whole entry, looked up): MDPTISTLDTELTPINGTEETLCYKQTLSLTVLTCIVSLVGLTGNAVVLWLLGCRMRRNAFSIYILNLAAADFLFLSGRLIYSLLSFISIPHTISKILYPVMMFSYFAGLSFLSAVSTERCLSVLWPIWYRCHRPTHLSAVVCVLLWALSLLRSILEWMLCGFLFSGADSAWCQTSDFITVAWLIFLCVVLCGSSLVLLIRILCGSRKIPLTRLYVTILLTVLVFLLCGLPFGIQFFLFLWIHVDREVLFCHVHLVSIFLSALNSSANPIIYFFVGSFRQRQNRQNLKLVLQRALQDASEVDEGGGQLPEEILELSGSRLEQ
#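 Material: HEK293 cells stably expressing human MrgX1 receptor | Quantity: 15,000 cells per well | Times: Cells plated overnight, dye loaded 0.5 h 37 °C, 0.5 h room temperature | Measured by: Kinetic Fluo-4 NW fluorescence of intracellular calcium | Control set: Positive and negative controls per plate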
# MrgX1 antag – antagonists of human MrgX1 receptor, primary screen, HEK293 cells, Fluo-4 calcium flux; BAM8-22 antagonism; hits give low values; B-score at 10 µM; 310,000 compounds, 1.3% hits; AID 588676, 2011;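 active means calcium-response B-score plate-corrected more than 3 library SD below zero, starting fluorescence within 5 deviations, no agonist response on first addition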;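 further: peak minus trough fluorescence over baseline after final BAM8-22 challenge near maximal dose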
# MrgX1 PAM – positive allosteric modulators of MrgX1, primary screen, HEK293 cells, Fluo-4 calcium flux. 310,000 compounds, 0.63% hits. FDSS; hits give high values. B-score at 10 µM. Mas-related G-protein coupled receptor member X1 (Homo sapiens), Q96LB2;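 active means plate-corrected calcium response at least 3 library SD above typical, normal starting fluorescence, not activating the receptor alone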;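 further: compound read alongside a low EC10 to EC30 dose of BAM8-22 agonist; peak minus trough fluorescence over baseline measured at the second addition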
# RGS4 block – RGS4 inhibitors, primary screen, cell-based, HEK293 M3R inducible RGS4, calcium flux | Regulator of G-protein signaling 4 (Homo sapiens), P49798 | AID 463165, 2010 | Fluo-4 calcium flux; hits give high values; triggered by carbachol at its EC20 | 310,000 compounds, 0.45% hits | B-score at 10 µM;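 active means B-score, a plate-corrected calcium signal, over three deviations above library mean, with baseline fluorescence within five deviations of library mean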;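 further: RGS4 expression induced by doxycycline in cells with stable M3 receptor; B-score is computed from the integrated fluorescence ratio over baseline after carbachol; higher B-score means a larger calcium signal and so more RGS4 inhibition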
# Target sequence (P49798 whole entry, looked up): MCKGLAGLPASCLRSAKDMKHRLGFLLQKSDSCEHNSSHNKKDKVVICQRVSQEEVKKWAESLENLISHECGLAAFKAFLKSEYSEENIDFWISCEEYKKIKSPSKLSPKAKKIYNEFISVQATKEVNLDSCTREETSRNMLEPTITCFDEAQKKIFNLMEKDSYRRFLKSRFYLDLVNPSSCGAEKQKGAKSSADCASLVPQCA
# RGS4 pot – RGS4 potentiators or activators, primary screen, cell-based, HEK293 M3R inducible RGS4, calcium flux. carbachol calcium flux Fluo4; hits give low values. B-score at 10 µM. 310,000 compounds, 0.92% hits;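 active means B-score of the integrated calcium signal more than 4 SD below the library mean, with starting fluorescence not abnormally high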;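 further: negative B-score means reduced calcium response which marks RGS4 activation or potentiation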
#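 Reagent: ECmax carbachol challenge; Test system: M3R-expressing HEK293 line, RGS4 induced by doxycycline; Schedule: overnight RGS4 induction, 30 min dye load 37 °C, 20 min compound RT; Detection: calcium dye Fluo4 fluorescence; Read-out: Agonist-evoked peak-minus-minimum fluorescence over baseline, integrated ratio, B score.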
# Kir21 inh – inhibitors of mouse Kir2.1 inward-rectifier potassium channel. Inward rectifier potassium channel 2 (Mus musculus), P35561. HEK293-Kir2.1, FluxOR thallium flux fluorescence; hits give low values. B-score at 10 µM. 310,000 compounds, 0.85% hits. AID 1672, 2009;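 active means fluorescence ratio B-score at or below minus 3 SD of library scores, with starting-brightness B-score within 2 SD, cut at about -4.2 in these data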;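 further: channel flux triggered by added potassium and thallium sulfate stimulus; B-score of peak minus minimum fluorescence over baseline after thallium stimulus; more negative B-score means stronger Kir2.1 block with less thallium influx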
# RGS4 act valid – reduced carbachol calcium response, RGS4-induced M3R cells, confirmation, RGS4 activator project, cell-based, HEK293 M3R/RGS4 inducible, calcium flux, duplicate; shares compounds with RGS4 pot; carbachol calcium flux Fluo4; inhibition, % at 10 µM; 1,100 compounds, 89% hits; AID 602282, 2012;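 active means inhibition above 3 SD of the buffer control wells, cut at about 41% in these data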;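 further: signal is the integrated peak-minus-minimum Fluo4 fluorescence over baseline ratio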
# RGS4 act ctr – activity in cells without induced RGS4 expression; shares compounds with RGS4 pot; HEK293 M3R non-induced RGS4, Fluo4 calcium flux; after carbachol challenge at its EC90; inhibition, % at 10 µM; 1,100 compounds, 82% hits;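 active means inhibition exceeding 3 SD of buffer-only control wells, cut at about 26% in these data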;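 further: percent drop in integrated peak-minus-baseline over baseline Fluo4 ratio after carbachol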
# MrgX1 ag confirm – MrgX1 receptor agonists, duplicate retest, confirmation, HEK293 cells, Fluo-4 calcium flux; Fluo-4 calcium fluorescence, FDSS; shares compounds with MrgX1 agonist; activation, % at 10 µM; 600 compounds, 78% hits;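 active means calcium signal rise, corrected for plate position, at least 3 library SD high, with starting brightness within 5 such deviations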
# MrgX1 ant reconf – MrgX1 receptor antagonists, duplicate retest, confirmation, HEK293 cells, Fluo-4 calcium flux; shares compounds with MrgX1 antag; BAM8-22 calcium flux; hits give low values; remaining BAM8-22 calcium response % of control (hits give low values), % at 10 µM; 2,300 compounds, 19% hits;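 active means remaining agonist calcium response no higher than 100% minus 3 SD of agonist-only control wells, with starting fluorescence near control levels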;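 further: agonist BAM8-22 given at a near maximal EC90 to ECmax level; peak minus minimum fluorescence divided by baseline after agonist addition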
# HEK293 Ca flux – nonspecific calcium signal in parental HEK293, confirmation, counter-screen for MrgX1 antagonist project, parental HEK293 cells, Fluo-4 calcium flux; shares compounds with MrgX1 antag; Fluo-4 calcium fluorescence, FDSS; fluorescence ratio F(max-min)/F0 at 10 µM; 4,000 compounds, 2% hits; AID 624111, 2012;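 active means duplicate-averaged calcium fluorescence ratio at least three times the standard deviation of buffer wells, a nonspecific response in parental cells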
# HEK293 Ca counter – calcium response in parental HEK293 cells, primary screen, counter-screen for MrgX1 allosteric activator project, cell-based, Fluo-4 calcium flux, duplicate; shares compounds with MrgX1 antag; Fluo-4 fluorescence ratio; hits give high values; fluorescence ratio F(max-min)/F0 at 10 µM; 4,000 compounds, 0.4% hits;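 active means calcium fluorescence ratio, averaged over duplicates, at least 3 SD of the buffer-well ratio, meaning a nonspecific response in receptor-free cells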;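 further: untransfected parental HEK293 lacking MrgX1 used as counterscreen for MrgX1 allosteric activators; fluorescence change taken during the second addition on a kinetic imager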
# HEK293 Ca cntr2 – calcium response in parental HEK293 cells, primary screen, counter-screen for MrgX1 agonist project, cell-based, Fluo-4 calcium flux, duplicate, agonist mode | Fluo-4 calcium fluorescence (FDSS); hits give high values | fluorescence ratio F(max-min)/F0 at 10 µM | shares compounds with MrgX1 antag | AID 624115, 2012 | 4,000 compounds, 8.7% hits;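 active means calcium fluorescence ratio at least three times the spread of buffer wells, meaning a non-specific response in parental cells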
# Hits are given with their value; n = inactive; x = no result given; ! = not confirmed by another sample.
SMILES,MrgX1 agonist,MrgX1 antag,MrgX1 PAM,RGS4 block,RGS4 pot,Kir21 inh,RGS4 act valid,RGS4 act ctr,others
Cn1c(SCc2c(Cl)cccc2Cl)nnc1-c1cccs1,n,n,n,n,-12,n,74,84,
c1ccc(-c2ccc(OCCCn3cncn3)cc2)cc1,n,n,n,x,x,x,x,x,
CCN(CC(=O)Nc1c(F)cccc1F)C(=O)Cc1ccc2c(c1)CCC2,n,n,n,n,n,n,x,x,
COC(=O)c1ccc(C(=O)OC)c(NC(=O)COC(=O)CC2CC3CCC2C3)c1 (stereo unspecified),n,n,n,n,-9.7,n,90,33,
COc1ccc(N(CC(=O)Nc2cccnc2)S(=O)(=O)c2ccc(C)cc2)cc1Cl,n,n,n,n,n,n,x,x,
COc1cc(C)c(C(C)C)cc1S(=O)(=O)N1CCOCC1,n,n,n,n,-8.8,n,n,n,
c1ccc(Cn2nnc3cnccc32)cc1,n,-6.7,n,n,-8.4,n,n,n,MrgX1 ant reconf=n;HEK293 Ca flux=n;HEK293 Ca counter=n;HEK293 Ca cntr2=n
COc1cc2nc(N(CCCN(C)C)C(=O)c3ccc(S(=O)(=O)N(C)C4CCCCC4)cc3)sc2cc1OC,n,n,n,n,n,n,x,x,
COc1ccc(CCNC(=O)C(=O)NCC2CCCN2S(=O)(=O)c2cc(C)ccc2C)cc1 (stereo unspecified),n,n,n,n,-9.5,n,74,26,
COc1ccc(C)cc1S(=O)(=O)N1CCC(C(=O)NC2CCCC2)CC1,n,n,n,n,-8.1,n,n,n,
O=C(/C=C/c1cccc(F)c1)NCc1ccc2c(c1)OCO2,n,n,n,n,n,n,x,x,
CCN(CC1CCCN(CCc2cccc(F)c2)C1)C(=O)c1cc2ccccc2o1 (stereo unspecified),n,n,n,n,-7.7,n,78,30,
O=C1C(Cl)=C(Nc2ccccc2O)C(=O)N1CCc1ccccc1,n,n,n,n,n,n,x,x,
COc1ccc(-c2cc(C(F)(F)F)n3nc(C)cc3n2)cc1,n,n,n,n,n,n,x,x,
Cc1cccc2nc(COc3ccc(Cl)c4cccnc34)cn12,n,n,n,n,-10,n,n,84,
Cc1oc(-c2ccccc2F)nc1CS(=O)(=O)CC(=O)N1CCCCCC1,n,n,n,n,n,n,x,x,
COc1ccc(CN(C(=O)c2ccco2)C2CCS(=O)(=O)C2)cc1 (stereo unspecified),n,n,n,n,n,n,x,x,
CC1(C)CC(=O)C2=C(C1)Nc1ccccc1NC2,34,n,n,n,-7.9,n,n,n,MrgX1 ag confirm=n;HEK293 Ca flux=n;HEK293 Ca counter=n;HEK293 Ca cntr2=n
Cc1cccc(C(=O)NC(=S)NNC(=O)COc2ccc(Cl)cc2)c1,x,x,x,n,-11,n,58,50,
O=C1CCCN1S(=O)(=O)c1ccccc1,n,n,n,n,-7.9,n,50,n,
Cc1ccc(S(=O)(=O)CCC(=O)OCC(=O)N2CCN(S(=O)(=O)c3ccc(Cl)cc3)CC2)cc1,n,n,n,n,n,n,x,x,
CCN(CC)C(=O)C1CCCN(C(=O)c2cc(COc3ccc4ncccc4c3)on2)C1 (stereo unspecified),n,n,n,n,n,n,x,x,
Cc1cc(C)nc(/N=C(\N)Nc2ccc(OCc3ccccc3)cc2)n1,161,n,n,n,-10,n,87,62,MrgX1 ag confirm=590%;HEK293 Ca flux=n;HEK293 Ca counter=n;HEK293 Ca cntr2=128
CC(=O)c1cccc(OCC(=O)N2CCN(c3ccc(C(F)(F)F)cn3)CC2)c1,n,n,n,n,-12,n,n,n,
CC1CCC(C(C)C)C(OC(=O)Cn2c(-c3ccc(Br)cc3)[n+](C)c3ccccc32)C1 (stereo unspecified),n,-6!,n,n,-11,-15,94,81,
SMILES,MrgX1 agonist,MrgX1 antag,MrgX1 PAM,RGS4 block,RGS4 pot,Kir21 inh,RGS4 act valid,RGS4 act ctr,others
COC(=O)c1ccccc1NC(=O)CN1CCc2ccccc2C1,n,n,n,n,n,n,x,x,
CCCN1CCN(c2ncnc3scc(C4COc5ccccc5O4)c23)CC1 (stereo unspecified),n,n,n,n,-12,n,92,62,
CCN(CC1CCCN(CCc2cccc(OC)c2)C1)C(=O)c1ccc(COC)o1 (stereo unspecified),n,n,n,n,n,n,x,x,
Cc1ccccc1OCc1n(CC(=O)OC2CC(C)CCC2C(C)C)c2ccccc2[n+]1C (stereo unspecified),n,-7.2,n,n,-13,-15,92,91,
CC(NC(=O)Cn1nc(-c2ccccc2)ccc1=O)c1ccccc1 (stereo unspecified),n,n,n,n,n,n,x,x,
C/C=C1\COC(C(=O)NCc2ccccc2)(C(F)(F)F)C=C1C=C(C)C (stereo unspecified),n,n,n,n,-7.8,n,92,93,
O=C(COC(=O)c1sc2ccccc2c1Cl)NC1CCCCC1,n,n,n,n,n,n,x,x,
